Measured values from different studies.
Target: Peripheral plasma membrane protein CASK (CASK, Homo sapiens, UniProt O14936)
One construct used (O14936 1-926): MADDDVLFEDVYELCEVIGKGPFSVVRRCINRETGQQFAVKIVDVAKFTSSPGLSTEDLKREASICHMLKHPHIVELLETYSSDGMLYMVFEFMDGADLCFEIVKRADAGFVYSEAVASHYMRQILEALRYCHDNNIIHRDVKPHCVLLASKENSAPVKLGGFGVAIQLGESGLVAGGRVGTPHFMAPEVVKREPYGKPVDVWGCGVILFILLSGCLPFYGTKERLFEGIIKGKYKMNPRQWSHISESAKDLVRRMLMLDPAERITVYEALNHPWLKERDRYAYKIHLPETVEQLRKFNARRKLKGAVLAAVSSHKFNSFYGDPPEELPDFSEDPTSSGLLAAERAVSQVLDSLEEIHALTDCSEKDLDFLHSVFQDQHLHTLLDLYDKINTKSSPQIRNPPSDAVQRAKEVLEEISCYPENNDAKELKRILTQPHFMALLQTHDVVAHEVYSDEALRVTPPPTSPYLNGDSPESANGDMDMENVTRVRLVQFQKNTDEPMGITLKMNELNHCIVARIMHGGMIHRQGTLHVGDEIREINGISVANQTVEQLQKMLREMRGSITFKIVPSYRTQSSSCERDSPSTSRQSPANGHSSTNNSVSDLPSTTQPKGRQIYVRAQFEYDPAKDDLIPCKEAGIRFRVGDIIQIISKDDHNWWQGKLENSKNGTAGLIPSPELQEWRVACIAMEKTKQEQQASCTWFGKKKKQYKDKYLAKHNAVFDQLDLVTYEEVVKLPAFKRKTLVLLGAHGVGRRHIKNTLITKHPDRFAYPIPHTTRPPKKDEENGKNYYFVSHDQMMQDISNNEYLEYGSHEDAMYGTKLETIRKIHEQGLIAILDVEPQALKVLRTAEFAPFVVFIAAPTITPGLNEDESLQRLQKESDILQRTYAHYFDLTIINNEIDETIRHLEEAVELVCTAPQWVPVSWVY

COc1ccnn2ncc(-c3ccnc(N(C)C)n3)c12 — remaining binding (binding; 1 µM): 96%
O=C(c1ccc(Nc2ncc(Cl)c(-c3ccc(Cl)s3)n2)cc1)N1CCC(N2CCCC2)CC1 — remaining binding (binding, competition with immobilised ligand; 1 µM): 87%
COc1ncc2cc3ccccc3nc2c1C#N — remaining binding (cell-free assay, competition with immobilised ligand; 5 µM): 99%
CCC(=N\O)/C(C)=C/c1ccc(F)cc1 — remaining binding (cell-free assay, competition with immobilised ligand; 1 µM): 70%
C=CC(=O)N1CCC(C(=O)NCC(=O)N2CCN(c3nc(-c4cnc(N)nc4C(F)F)nc(N4CCOCC4)n3)CC2)CC1 — remaining binding (binding, competition with immobilised ligand; 1 µM): 69%
c1cnn2ncc(-c3ccnc(N4CCC45COC5)n3)c2c1 — remaining binding (binding; 1 µM): 81%
O=C(NCCCN1CCOCC1)c1ccc(Nc2nccc(-c3cc4ccccc4s3)n2)cc1 — remaining binding (binding, competition with immobilised ligand; 1 µM): 100%
Cc1c(NC(=O)c2cc(C(N)=O)nc3cc(F)ccc23)c(C(F)(F)F)nn1Cc1ccc(C#N)cc1 — remaining binding (cell-free assay, competition with immobilised ligand; 1 µM): 71%
C[C@H]1CCN(c2nccc(-c3cnn4ncccc34)n2)C1 — remaining binding (binding; 1 µM): 74%
CCN1CCN(Cc2ccc(C(=O)Nc3ccc(C)c(Oc4ccc5c(c4)CC(=O)N5)c3)cc2C(F)(F)F)CC1 — remaining binding (binding, competition with immobilised ligand; 1 µM): 100%
O=C(O)[C@@H]1[C@@H](Cn2nnc3ccccc3c2=O)CC[C@H]1C(=O)c1ccc(OCCC2CCOCC2)cc1 — remaining binding (cell-free assay, competition with immobilised ligand; 1 µM): 100%
C[C@@H](c1ccc(-n2cnc3c(N)ncnc32)cc1)N1CCc2nn(C)c(Cc3ccccc3)c2C1=O — remaining binding (binding, competition with immobilised ligand; 0.1 µM): 80%
COc1cnc(Nc2cccc(S(N)(=O)=O)c2)nc1N1CCN(c2ccccc2)C(=O)C1 — remaining binding (binding, competition with immobilised ligand; 1 µM): 79%
CC1CCCN1c1nccc(-c2cnn3ncccc23)n1 (stereo not drawn) — remaining binding (binding, competition with immobilised ligand; 1 µM): 100%
FC(F)(F)c1ccc2c(c1)nc(-c1cccnc1)n2C1CC1 — remaining binding (cell-free assay, competition with immobilised ligand; 1 µM): 100%
O=C(NCCCN1CCOCC1)c1ccc(Nc2ncc(Cl)c(-c3ccc(Cl)s3)n2)cc1 — remaining binding (binding, competition with immobilised ligand; 1 µM): 98%
N#CC1(c2ccccn2)CCN(Cc2cc(C(=O)N3CCCC3)c(=O)n3ccccc23)CC1 — remaining binding (cell-free assay, competition with immobilised ligand; 1 µM): 100%
CN(c1nccc(-c2cnn3ncccc23)n1)C1CC1 — remaining binding (binding; 1 µM): 100%
Cn1nc(C(F)(F)F)cc1-c1cnc(N2CCc3cc(S(=O)(=O)Nc4c(F)cc(Cl)cc4F)cc(N4CCCC4=O)c32)nc1 — remaining binding (cell-free assay, competition with immobilised ligand; 1 µM): 77%
N[C@H]1CCN(c2nccc(-c3cnn4ncccc34)n2)C1 — remaining binding (binding, competition with immobilised ligand; 1 µM): 100%
O=C(NCC1CCOCC1)c1n[nH]cc1NC(=O)c1c(F)cccc1F — remaining binding (binding, competition with immobilised ligand; 1 µM): 61%
